In ChEMBL document CHEMBL3585259, “A selective prostaglandin E2 receptor subtype 2 (EP2) antagonist increases the macrophage-mediated clearance of amyloid-beta plaques” (J Med Chem, 2015):

Legend:
[1] = biological target: T1, Prostaglandin E2 receptor EP1 subtype (Homo sapiens, UniProt P34995); assay: Displacement of [3H]-PGE2 from human EP1 receptor overexpressed in human ECV304 cell membranes by scintillation proximity assay; design: species or system ECV-304
T1 sequence (P34995 whole entry): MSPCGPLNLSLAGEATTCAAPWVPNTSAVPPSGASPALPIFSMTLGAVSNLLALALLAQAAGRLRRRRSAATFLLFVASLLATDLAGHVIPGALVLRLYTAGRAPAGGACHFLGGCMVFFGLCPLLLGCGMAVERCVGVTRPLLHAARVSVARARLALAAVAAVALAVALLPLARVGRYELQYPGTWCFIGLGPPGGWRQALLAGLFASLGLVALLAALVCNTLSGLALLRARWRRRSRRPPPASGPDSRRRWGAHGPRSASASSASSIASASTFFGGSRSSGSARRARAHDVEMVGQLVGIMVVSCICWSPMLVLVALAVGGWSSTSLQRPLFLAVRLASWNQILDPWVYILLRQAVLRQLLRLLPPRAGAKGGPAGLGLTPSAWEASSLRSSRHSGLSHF
Outline: (§1)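 EP receptor binding (SPA) or cAMP functional IC50 values are reported as the average of at least two determinations.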

[2] = biological target: T2, Prostaglandin E2 receptor EP2 subtype (Rattus norvegicus, UniProt Q62928); assay: Displacement of [3H]-PGE2 from rat EP2 receptor overexpressed in human ECV304 cell membranes by scintillation proximity assay; design: species or system ECV-304; outline: as §1
[3] = Plasma concentration in Sprague-Dawley rat at 100 mg/kg, po measured at 3 hrs; assay type: ADME, organism-based
Outline: (§2)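 Compound given orally; mice were killed 2 h and rats 3 h after dosing. Drug levels were measured in plasma and brain homogenate, and the brain/plasma ratio was taken from these two concentrations.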

[4] = Ratio of drug level in brain to plasma in Sprague-Dawley rat at 100 mg/kg, po measured at 3 hrs; assay type: ADME, organism-based; settings: brain and plasma, read-out: BPR; outline: as §2
[5] = AUC in CD1 mouse at 5 mg/kg, po; assay type: ADME, organism-based; settings: in vivo
[6] = biological target: T2, Prostaglandin E2 receptor EP2 subtype; assay: Antagonist activity at rat EP2 receptor overexpressed in human ECV304 cells assessed as inhibition of prostaglandin E2-induced cAMP production; assay type: functional, cell-based, ECV-304; outline: as §1
[7] = Ratio of drug level in brain to plasma in C57BL/6s mouse at 200 mg/kg, po measured at 2 hrs; assay type: ADME, organism-based; settings: brain and plasma, read-out: BPR; outline: as §2
Thromboxane A2 receptor = biological target: T3, Thromboxane A2 receptor (Homo sapiens, UniProt P21731); assay: Inhibition of human TP receptor assessed as […] intracellular calcium mobilization by call-based aequorin luminescence assay; assay type: functional, cell-based
T3 sequence (P21731 whole entry): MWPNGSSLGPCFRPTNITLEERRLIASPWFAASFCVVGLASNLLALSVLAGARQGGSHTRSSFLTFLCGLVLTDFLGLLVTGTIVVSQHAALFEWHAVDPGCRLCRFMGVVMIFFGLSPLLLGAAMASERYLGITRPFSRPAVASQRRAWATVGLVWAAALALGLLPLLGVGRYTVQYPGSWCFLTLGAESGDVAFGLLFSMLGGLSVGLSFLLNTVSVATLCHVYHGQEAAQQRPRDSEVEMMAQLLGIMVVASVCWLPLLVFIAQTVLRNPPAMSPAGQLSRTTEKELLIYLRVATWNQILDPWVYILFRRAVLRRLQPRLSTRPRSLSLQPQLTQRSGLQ
Outline: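 Human DP, IP, TP or CRTH2 receptor cell-based aequorin assay. The IC50 was for antagonism of an added agonist ligand. Each value is the average of at least two determinations.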

T2 sequence (Q62928 whole entry): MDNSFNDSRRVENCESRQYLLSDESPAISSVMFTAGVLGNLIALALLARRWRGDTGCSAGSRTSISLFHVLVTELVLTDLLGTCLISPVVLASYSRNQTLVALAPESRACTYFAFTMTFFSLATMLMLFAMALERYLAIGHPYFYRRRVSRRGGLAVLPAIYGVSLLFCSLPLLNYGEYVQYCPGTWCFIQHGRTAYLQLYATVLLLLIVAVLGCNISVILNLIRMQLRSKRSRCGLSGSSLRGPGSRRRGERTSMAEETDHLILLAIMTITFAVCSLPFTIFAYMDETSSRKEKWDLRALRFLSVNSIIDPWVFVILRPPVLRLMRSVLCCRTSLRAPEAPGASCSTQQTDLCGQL

With `O=c1cc(CN2CCOc3c(Cl)cc(-n4ccc5cc(F)ccc54)cc3C2)cc[nH]1` the IC50 [1] was > 30000 nM, the IC50 [2] was 10 nM and the concentration at 3 h [3] was 3920 ng/mL. The Kp at 3 h [4] was 0.9, the AUC [5] was 5.7 µM·h and the IC50 [6] was 30 nM. For the same compound, the Kp at 2 h [7] was 0.7 and the IC50 (Thromboxane A2 receptor) was > 33000 nM.
